This data set can be described thus: Toxicity liver stage against HepG2, at 10uM. The note with it: human, HepG2-A16-CD81EGFP cells; read-out: INHIBITION
Further details: test concentration 10 uM, cell line HepG2-A16-CD81EGFP. It is filed as cell-based. In a few lines:
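Uninfected HepG2-A16-CD81EGFP cells, 3 × 10^3 per well, 1536-well, plated on prespotted compound at 10 μM final, parasite-free screening media added to match infected plates; puromycin 10 μM positive, DMSO 0.5% negative; run in parallel with 48 h PbLuc assay at 37 °C, 5% CO2; viability by CellTiter-Glo luminescence, normalized to controls.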
In the case of `CN1CC[C@H](c2nnc(-c3cncn3C)o2)C1`, the cytotoxicity at 10 µM is -2.88%.

Take `CC(=O)N1N=C(COc2ccc3c(c2)OCO3)OC1c1cccc(Cl)c1` (stereo not given): the cytotoxicity at 10 µM is -1.77%. The figure for `Cc1nnsc1C(=O)NCCn1ccc(-c2ccncc2)n1` is 1.92%; for `COc1cccc(CC(=O)N2CCc3ncnc(C)c3CC2)c1` it is -1.59%; for `CCCS(=O)(=O)N1C[C@@H]2COC[C@@H](Cc3nc(C)no3)[C@@H]2C1` it is 6.34%. The same measure for `COCCC(=O)N1CCC2(COCc3cnc(NCC4CC4)nc32)C1` (stereo not given): 6.24%.

For `O=S(=O)(c1ccccc1F)N1CCCC(c2nccs2)C1` (stereo not given), the cytotoxicity at 10 µM is -11%. With `CC(=O)N1CCC(c2cc(C(F)(F)F)nc3nccn23)CC1`, the cytotoxicity at 10 µM is -2.11%. The same measure for `COCCN1CCCC1c1nccnc1Nc1nccs1` (stereo not given): -7.55%; for `COc1cccc(CN2CC[C@H]3[C@@H](C2)[C@H](c2ccsc2)CN3C(C)=O)c1`: -5.61%; for `CC(=O)N1CC2(CCN(Cc3ccc(Cl)cc3)CC2)Cc2ccccc21`: 14.2%. The same measure for `CC(C)c1nnc(NC(=O)C2CSCN2C(=O)C2CCC2)s1` (stereo not given): 5.04%.

For `CCCN1CCCN(C(=O)c2ccc(Oc3cccnc3)cc2)CC1`, the cytotoxicity at 10 µM was -46.9%. The same measure for `Cc1ccc(C(=O)N(C)S(C)(=O)=O)cc1Cl`: -46.5%.

In the case of `CC1CN(C)CCN1C(=O)COc1cccc(Oc2ccccn2)c1` (stereo not given), the cytotoxicity at 10 µM was 10.7%.

Turning to `CCC(c1ccccc1)S(=O)(=O)CCO` (stereo not given), the cytotoxicity at 10 µM was -136%. As for `CC(NC(=O)N1CCCN(CC(F)F)CC1)c1ccco1` (stereo not given), the cytotoxicity at 10 µM is -6.03%.

Consider `Cc1cc(C(=O)N2CCCC2CN2CCCC2)no1` (stereo not given), for which the cytotoxicity at 10 µM worked out at 10%. With `CN(C)Cc1ccc(C(=O)N2CCCC(n3cccn3)C2)cc1` (stereo not given), the cytotoxicity at 10 µM was -0.798%. The figure for `Cc1nc(C(=O)NS(=O)(=O)c2cccc(C#N)c2)cs1` is -1.95%; for `COCCN1CCC(NC(=O)C/C=C/c2ccc(C(C)C)cc2)CC1` it is -0.616%. For the molecule `CCc1cnc(CN(C)C(C)C(=O)N2CCc3ccccc3C2)s1` (stereo not given), the cytotoxicity at 10 µM was 7.2%. The same measure for `Cn1c(C2CCCCN2C(=O)CN2CCCC2=O)nc2ccccc21` (stereo not given): -0.62%; for `CNC(=O)NC(=O)C(C)N1CCC(c2c[nH]c3ccc(OC)cc23)CC1` (stereo not given): 12.5%.

`CC(NC(=O)CCn1cccn1)c1cccs1` (stereo not given): the cytotoxicity at 10 µM was -3.57%. Turning to `N#Cc1cc(NC(=O)c2ccncc2)ccc1N1CCC(O)CC1`, the cytotoxicity at 10 µM came out at 7.48%.

Regarding `Cc1nc(C)c(C(=O)Nc2cccc(CN3CCC(CO)CC3)c2)o1`, the cytotoxicity at 10 µM was -154%.

As for `CCn1cc(S(=O)(=O)NC(=O)CCc2c[nH]c3ccccc23)cn1`, the cytotoxicity at 10 µM is -11.3%. The same measure for `Cc1cn2c(n1)C(CNCc1cccc3c1OCO3)CCC2` (stereo not given): -0.372%; for `Cc1cc(N2CCC(NC(=O)CCC3CCCO3)CC2)nc(C)n1` (stereo not given): -8.21%. As for `COCc1ccc(C(=O)NS(=O)(=O)c2ccc3c(c2)CCC(=O)N3)cc1`, the cytotoxicity at 10 µM is -1.89%. For the molecule `Cc1nnc(C(C)N2CCc3[nH]c4ccc(Cl)cc4c3C2)o1` (stereo not given), the cytotoxicity at 10 µM is -9.77%. The same measure for `Cc1ccnc(NC(=O)C2CCN(CCCn3ccnc3)CC2)c1`: -57.9%; for `COc1cccc(CN(C)Cc2nc(C(C)C)no2)c1`: -43.6%; for `Clc1cccc(-c2noc(CCN3CCN(c4ccncc4)CC3)n2)c1`: 24%. Consider `Cc1nnc([C@@]23CCO[C@@H]2CCN(S(=O)(=O)c2ccccc2)C3)o1`, for which the cytotoxicity at 10 µM is -99.4%.

With `CC(C)Nc1ncnc2c1CCN(C(=O)CCc1ccccc1)CC2`, the cytotoxicity at 10 µM is -72%. With `Cn1cc(CNCC2Cn3nnc(-c4ccccc4)c3CO2)cn1` (stereo not given), the cytotoxicity at 10 µM was -4.66%.

In the case of `CC(C)NC(=O)N1CC(=O)c2sc(Nc3ccc(C#N)cc3)nc2C1`, the cytotoxicity at 10 µM was -7.77%. Take `CN(CCCc1ccccc1)C(=O)c1cn2c(n1)CNCC2`: the cytotoxicity at 10 µM is -52.4%. The figure for `CC(C)n1ccnc1C1CCCN(c2nc3ccccc3s2)C1` (stereo not given) is 5.07%; for `CC(C)N1CCC(C(=O)NC[C@H]2CCc3ccccc3O2)CC1` it is 11.1%. Consider `OC(c1ccccn1)C1CCN(Cc2cc3n(n2)CCNC3)CC1` (stereo not given), for which the cytotoxicity at 10 µM was 15.4%. Turning to `COc1ccc(-c2cc(N)ccn2)c(OC)c1OC`, the cytotoxicity at 10 µM was determined as 11.4%. The figure for `C[C@@H]1CN(Cc2cc(C3CCCCC3)no2)CC[C@]1(C)O` is -13.2%; for `COCCC(=O)N[C@H]1CC[C@H](Nc2nccc(-c3ccncc3)n2)C1` it is 11.5%; for `Cc1cc(CN2CCCC2)cc(Oc2ccc(C(F)(F)F)cn2)c1` it is -9.72%. The same measure for `CCN1CCN(c2ncnc3c2CCN(C(=O)C2CC2)C3)CC1`: -3.2%.

Take `CC(=O)N1CCc2[nH]cnc2C12CCN(C(=O)Cc1cccs1)CC2`: the cytotoxicity at 10 µM was 7.2%. The figure for `Cc1nc(NC2CCS(=O)(=O)CC2)cc(C2CCCNC2)n1` (stereo not given) is -11%; for `CCNC(=O)[C@@H]1C[C@H](N)CN1Cc1ccc(-c2cc[nH]n2)o1` it is -47.6%; for `COc1ccc2c(c1)OCC(Cc1cncc(N)c1)C2` (stereo not given) it is -0.918%. On to `Cc1sc2ncnc(N3CCC(N(C)Cc4cnn(C)c4)CC3)c2c1C`, for which the cytotoxicity at 10 µM is -2.98%.

Turning to `COc1ccc(-c2ccoc2)cc1CNC1CCCC1`, the cytotoxicity at 10 µM was -3.45%. With `CN(Cc1ccccc1)S(=O)(=O)N1C[C@@H](C(=O)O)[C@H](C2CC2)C1`, the cytotoxicity at 10 µM was -150%. Consider `Cc1ncsc1CCN(C)C(=O)CN1CCOC1=O`, for which the cytotoxicity at 10 µM is -15.3%. On to `CC(C)=CCC1(C(=O)O)CCCN(CCC(=O)NC2CC2)C1` (stereo not given), for which the cytotoxicity at 10 µM is -7.69%. For `CCc1n[nH]c(C(=O)N2CCN(c3ccc4ccccc4c3)CC2)c1C`, the cytotoxicity at 10 µM was -3.03%. The same measure for `CNc1nc(C)c(C(=O)N2CCC(C(O)Cc3ccccc3)CC2)s1` (stereo not given): 3.11%. `O=C(C1CC1)N1CCC(C(=O)N2CCC(c3ccc(F)cc3)C2)CC1` (stereo not given): the cytotoxicity at 10 µM is -46.3%. The same measure for `CCc1cnc(NCCS(=O)(=O)N(C)C)nc1`: -10.2%; for `NC(=O)c1cc2c(nc1Oc1cccc(CN3CCCC3)c1F)CCC2`: -1.47%; for `CC(=O)N[C@@H]1CN(C(=O)c2cc3ccccc3[nH]2)C[C@H]1c1ccc(C)o1`: -10.2%. The same measure for `Cc1ccc(NC(=O)c2coc(C)n2)c(C)c1`: -4.94%; for `COCc1ncc(CN(Cc2ccncc2)Cc2ccc(C)s2)cn1`: -47%. `COc1ccc(-c2nccn2CC(O)CN2CCCC2)c(F)c1` (stereo not given): the cytotoxicity at 10 µM came out at 2.87%. `O=C1CC2(CCN(Cc3ccc(Cl)s3)C2)C(=O)N1` (stereo not given): the cytotoxicity at 10 µM is -3.3%. On to `CCn1ccc2ccc(CN3CCCC3c3nc(C(C)C)no3)cc21` (stereo not given), for which the cytotoxicity at 10 µM amounted to 5.15%. The figure for `CC(C)SCC(=O)N1CCc2c(nc(N(C)C)nc2N(C)C)C1` is 21.1%.

`Cc1nnc(CCNC2CCN(c3ncnc4c(C)csc34)CC2)s1`: the cytotoxicity at 10 µM turned out to be 20.7%.

As for `NC(=O)C1CCCN(Cc2c(-c3ccco3)[nH]c3ncccc23)C1` (stereo not given), the cytotoxicity at 10 µM stood at 3.91%. The figure for `COc1ccc(-n2ccc(C(=O)NCCN3CCCC(C)C3)n2)cc1` (stereo not given) is -0.0158%; for `CC(C)c1nccn1C1CCCN(C(=O)CCc2cscn2)C1` (stereo not given) it is -7.81%. The figure for `O=C1CN(C(=O)c2cccc(OCc3cscn3)c2)CCN1` is 1.9%; for `c1cc(CNCC2CNc3ccnn3C2)cc(N2CCOCC2)n1` (stereo not given) it is -5.13%. The same measure for `CC(=O)NCc1ccc(C(=O)N2CCCCC2Cn2cccn2)o1` (stereo not given): -4.22%; for `CCC(CN1CCOCC1)n1cncc1-c1ccc2c(c1)CCN2CC` (stereo not given): 14.9%; for `O=C(C1CCCCC1)N1CCC2(CC1)CNCc1ccccc12`: -6.13%.

For the molecule `Fc1ccc(CN2CCO[C@H]3[C@H](Oc4ccccn4)CC[C@@H]32)cc1`, the cytotoxicity at 10 µM was 6.44%. For `COc1ccc(CN2CC[C@@H]3[C@H]2CCC(=O)N3c2cnn(C)c2)cc1`, the cytotoxicity at 10 µM amounted to 17.4%. In the case of `CCOCc1cncc2c1CCN(C(=O)c1cscn1)C2`, the cytotoxicity at 10 µM was -107%.

With `Fc1ccc(N2CCOC3(COCCN(c4ncccn4)C3)C2)cc1` (stereo not given), the cytotoxicity at 10 µM is -95.4%.

As for `O=C(NC1CC1)[C@@H]1CCO[C@@H]2CCN(CC3CCC3)C[C@H]21`, the cytotoxicity at 10 µM was -111%. Turning to `Fc1cnc(N2C[C@@H]3C[C@@H](c4nc(C5CC5)cs4)O[C@@H]3C2)nc1`, the cytotoxicity at 10 µM was 22.8%.

Turning to `Fc1ccc(CN2CCCC3(COCCN(Cc4c[nH]nn4)C3)C2)cc1` (stereo not given), the cytotoxicity at 10 µM is 4.9%. The same measure for `COc1ccc(C[C@H]2CN(c3nnc(C)s3)CC[C@H]2OC)cc1`: 8.04%; for `O=C(c1ccccc1)N1CCCC2(CCN2Cc2cccc(F)c2)C1` (stereo not given): -121%. The figure for `O=C(c1cccnc1)N1CCC2(CCN(C(=O)N3CCCC3)CC2)C1` is -103%. The figure for `CCn1nnc2c1C(COCCN(C)C)CN(Cc1ccco1)C2` (stereo not given) is 1.86%. On to `CCC(=O)N1CCC2(CC1)CC(N1CCOCC1)c1cc(C)ccc12` (stereo not given), for which the cytotoxicity at 10 µM was -149%.

Take `CNC(=O)C1CCC2(CCN(c3nncs3)CC2)CO1` (stereo not given): the cytotoxicity at 10 µM was determined as 6.01%. On to `Cc1ccc(CN2CC[C@@H]3[C@@H](CO[C@H]3CN(C)C)C2)o1`, for which the cytotoxicity at 10 µM was -130%. The same measure for `c1cnc(N2CCC3(CCN(Cc4cccnc4)CC3)CC2)nc1`: -88.4%; for `CNC(=O)N1C[C@@H]2C[C@H](C(=O)Nc3ccccc3)[C@H](C1)O2`: -2.24%.

As for `CN(C)C(=O)CN1C[C@H]2CC[C@@H](C1)N(Cc1cccc(Cl)c1Cl)C2`, the cytotoxicity at 10 µM is -5.3%.

The values are drawn from ChEMBL document CHEMBL4513216, “Probing the Open Global Health Chemical Diversity Library for Multistage-Active Starting Points for Next-Generation Antimalarials” (ACS Infect Dis, 2020).
